The text below walks through data of ChEMBL document CHEMBL1127511, “Synthesis and antitumor activity of a series of [2-substituted-4,5-bis(aminomethyl)-1,3-dioxolane]platinum(II) complexes” (J Med Chem, 1994).

Values joined by “and” are separate entries in the source; they are usually repeats but may differ in a detail not shown here. Equal entries are not always repeated.

The test system of test [1] is Mus musculus. As to the kind of experiment: The serum levels of creatinine in mice after a single intraperitoneal at dose 6.0 mg/kg on day1. In kind it is functional, organism-based. Also on record: dose 6 mg/kg. A digest of the protocol: (§1)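 Male ICR mice, single ip dose on day 0 in 0.5% carboxymethylcellulose sodium in water, six per group. Blood drawn from the posterior vena cava under anesthesia on days 1, 4, 8. Serum obtained by centrifugation (1500g, 10 min) and run on a biochemistry analyzer. Values are mean ± SE.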

Test [2] deals with Mus musculus. As to the kind of experiment: The serum levels of blood urea nitrogen in mice after a single intraperitoneal at dose 6.0 mg/kg on day 4. It counts as functional, organism-based. Also on record: dose 6 mg/kg. In a few lines:
as §1

Test [3] concerns L1210. Kind of test: Antitumor activity against Cisplatin-Resistant L1210 Leukemia cells in mice at their respective dose at 1.5 mg/kg, ip, days. It counts as functional, organism-based. Also on record: dose 1.5 mg/kg. The following applies: Mus musculus. In a few lines: (§2)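 BDF1 male mice inoculated ip on day 0 with 1 × 10^6 viable (trypan blue-excluding) L1210 cells, or cisplatin-resistant L1210 cells, maintained by serial ip passage in DBA/2 mice. The resistant line came from continuous exposure to rising cisplatin and was passaged in DBA/2 mice given cisplatin 5 mg/kg ip on days 1 and 5. Drug ip on days 1, 5, 9; seven mice per dose; end day 50; %T/C from mean survival time.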

Test [4] deals with L1210. As to the kind of experiment: Antitumor activity against L1210 Leukemia cells in mice at 6.25 mg/kg. The note with it: Mus musculus. It counts as functional, organism-based. Also on record: dose 6.25 mg/kg. In a few lines:
as §2

The subject of test [5] is Mus musculus. As to the kind of experiment: Antitumor activity against L1210 Leukemia cells in mice at their respective dose at 3.1 mg/kg, ip, days. It counts as functional, organism-based. Also on record: dose 3.1 mg/kg. The note with it: Leukemia cell. A digest of the protocol:
as §2

The test system of test [6] is L1210. Kind of test: Antitumor activity against Cisplatin-Resistant L1210 Leukemia cells in mice at their respective dose at 3.1 mg/kg, ip, days. The following applies: Mus musculus. Also on record: dose 3.1 mg/kg. It counts as functional, organism-based. A digest of the protocol:
as §2

Test [7] is filed under the species Mus musculus. Kind of test: Number of toxic deaths/number of animals tested. In kind it is functional, organism-based. A digest of the protocol:
(§3)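 L1210-bearing BDF1 mice (1 × 10^6 cells ip, day 0), seven per dose group, treated ip on days 1, 5 and 9. Toxic deaths counted per group. Cures are animals without gross evidence of tumor on day 50, when experiments ended.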

The test system of test [8] is Mus musculus. As to the kind of experiment: The serum levels of creatinine in mice after a single intraperitoneal at dose 6.0 mg/kg on day 4. It counts as functional, organism-based. Also on record: dose 6 mg/kg. A digest of the protocol:
as §1

In test [9] the test system is Mus musculus. Kind of test: The serum levels of creatinine in mice after a single intraperitoneal at dose 6.0 mg/kg on day 8. In kind it is functional, organism-based. Also on record: dose 6 mg/kg. A digest of the protocol: as §1
In test [10] the test system is Mus musculus. As to the kind of experiment: Antitumor activity against L1210 Leukemia cells in mice at their respective dose at 1.5 mg/kg, ip, days. Also on record: dose 1.5 mg/kg. The note with it: Leukemia cell. It counts as functional, organism-based. In a few lines:
as §2

Test [11] has as its system Mus musculus. As to the kind of experiment: The serum levels of blood urea nitrogen in mice after a single intraperitoneal at dose 6.0 mg/kg on day 8. In kind it is functional, organism-based. Also on record: dose 6 mg/kg. In a few lines:
as §1

Test [12] relates to Mus musculus. As to the kind of experiment: The serum levels of blood urea nitrogen in mice after a single intraperitoneal at dose 6.0 mg/kg on day1. In kind it is functional, organism-based. Also on record: dose 6 mg/kg. A digest of the protocol:
as §1

Test [13] concerns L1210. As to the kind of experiment: Antitumor activity against L1210 (murine leukemia) cells in mice at 100 mg/kg i.p. It counts as functional, organism-based. Also on record: dose 100 mg/kg. The following applies: Mus musculus. A digest of the protocol:
as §2

The subject of test [14] is Mus musculus. Kind of test: The serum levels of blood urea nitrogen in mice after a single intraperitoneal at dose 150 mg/kg on day 4. It counts as functional, organism-based. Also on record: dose 150 mg/kg. In a few lines:
as §1

The nature of test [15]: Number of deaths/number of animals tested; out of 7 mouse. It counts as functional. A digest of the protocol: as §3
Test [16] relates to L1210. Kind of test: Antitumor activity against L1210 Leukemia cells in mice at 50 mg/kg. In kind it is functional, organism-based. Also on record: dose 50 mg/kg. The note with it: Mus musculus. In a few lines: as §2
The subject of test [17] is L1210. As to the kind of experiment: Antitumor activity against Cisplatin-Resistant L1210 Leukemia cells in mice at their respective dose at 100 mg/kg, ip, days. In kind it is functional, organism-based. Also on record: dose 100 mg/kg. The note with it: Mus musculus. In a few lines:
as §2

Test [18] deals with L1210. As to the kind of experiment: Antitumor activity against L1210 Leukemia cells in mice at 25 mg/kg. It counts as functional, organism-based. Also on record: dose 25 mg/kg. The following applies: Mus musculus. In a few lines:
as §2

The species named for test [19] is Mus musculus. Kind of test: Number of cures/number of animals tested; out of 7 mouse. It counts as functional, organism-based. A digest of the protocol:
as §3

Test [20] relates to Mus musculus. Kind of test: The serum levels of creatinine in mice after a single intraperitoneal at dose 150 mg/kg on day 8. In kind it is functional, organism-based. Also on record: dose 150 mg/kg. In a few lines:
as §1

The subject of test [21] is L1210. As to the kind of experiment: Antitumor activity against Cisplatin-Resistant L1210 Leukemia cells in mice at their respective dose at 50 mg/kg, ip, days. In kind it is functional, organism-based. Also on record: dose 50 mg/kg. The note with it: Mus musculus. In a few lines: as §2
Test [22] deals with Mus musculus. As to the kind of experiment: The serum levels of creatinine in mice after a single intraperitoneal at dose 150 mg/kg on day1. It counts as functional, organism-based. Also on record: dose 150 mg/kg. A digest of the protocol:
as §1

Test [23] has as its system Mus musculus. As to the kind of experiment: The serum levels of creatinine in mice after a single intraperitoneal at dose 150 mg/kg on day 4. In kind it is functional, organism-based. Also on record: dose 150 mg/kg. A digest of the protocol: as §1
The test system of test [24] is L1210. As to the kind of experiment: Antitumor activity against Cisplatin-Resistant L1210 Leukemia cells in mice at their respective dose at 25 mg/kg, ip, days. The note with it: Mus musculus. It counts as functional, organism-based. Also on record: dose 25 mg/kg. In a few lines: as §2
The test system of test [25] is Mus musculus. Kind of test: The serum levels of blood urea nitrogen in mice after a single intraperitoneal at dose 150 mg/kg on day1. Also on record: dose 150 mg/kg. In kind it is functional, organism-based. A digest of the protocol: as §1
For test [26], the system named is Mus musculus. As to the kind of experiment: The serum levels of blood urea nitrogen in mice after a single intraperitoneal at dose 150 mg/kg on day 8. In kind it is functional, organism-based. Also on record: dose 150 mg/kg. A digest of the protocol: as §1
Test [27] deals with L1210. Kind of test: Antitumor activity against L1210 Leukemia cells in mice at 12.5 mg/kg. Also on record: dose 12.5 mg/kg. The note with it: Mus musculus. It counts as functional, organism-based. In a few lines:
as §2

Another test relates to MKN-45. As to the kind of experiment: Cytotoxicity activity against human stomach adenocarcinoma cell lines MKN-45by using MTT assay. It counts as functional, cell-based. In a few lines: (§4)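 Human stomach cancer lines in RPMI-1640 with 10% heat-inactivated FCS and penicillin/streptomycin, 37 °C, 5% CO2, seeded to stay in exponential growth. Compound added as 0.1–100.0 μg/mL solutions (stock, diluted 1:10 in well), triplicate, 4 days. MTT for 4 h, formazan dissolved in DMSO or acidified 2-propanol, read at 540 nm. IC50 from OD relative to control by probit analysis, ≥3 experiments.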

The next test deals with NCI-N87. Kind of test: In vitro cytotoxicity activity against human stomach cancer cell lines NCI-N87. It counts as functional, cell-based. In a few lines:
as §4

A further test relates to PC-14. As to the kind of experiment: Cytotoxicity activity against human non-small cell lung adenocarcinoma cell lines PC-14 by using MTT assay. In kind it is functional, cell-based.
Another test relates to SNU-5. As to the kind of experiment: In vitro cytotoxicity activity against human stomach cancer cell lines SNU-5. In kind it is functional, cell-based. In a few lines:
as §4

Another test deals with SNU1. Kind of test: In vitro cytotoxicity activity against human stomach cancer cell lines SNU-1. It counts as functional, cell-based. A digest of the protocol:
as §4

Test [28] concerns KATO III stomach cancer cell line. Kind of test: Cytotoxicity activity against human stomach adenocarcinoma cell lines KATO-III by using MTT assay. In kind it is functional, cell-based. In a few lines:
as §4
A general note: Tetrazolium assays rely on reduction of a dye to a coloured formazan, in cell work by metabolically active cells.

For the next test, the system named is PC-9. Kind of test: Cytotoxicity activity against human non-small cell lung adenocarcinoma cell lines PC-9 by using MTT assay. In kind it is functional, cell-based.
The subject of another test is SNU-16. As to the kind of experiment: In vitro cytotoxicity activity against human stomach cancer cell lines SNU-16. It counts as functional, cell-based. A digest of the protocol: as §4

One may read the T/C as the result in the treated group divided by that in the control group, in per cent. Turning to CISPLATIN [listing 1 of 2 here], the Creatinine amounted to 0.26 mg 100ml-1 with Mus musculus [1], 0.28 mg 100ml-1 in the test with Mus musculus [8] and 0.4 mg 100ml-1 with Mus musculus [9]. In addition, the BUN amounted to 43.1 mg 100ml-1 in the test on Mus musculus [2], 32.5 mg 100ml-1 with Mus musculus [11] and 24.8 mg 100ml-1 in the test with Mus musculus [12]. Further, the T/C with L1210 [3] was 86%; in the test with L1210 [4] it was 82%; with Mus musculus [5], 167%; with L1210 [6], 109%; in the test with Mus musculus [10], 142%. Also, in the test filed under Mus musculus [7], the Ratio is 5 and 2.

Take CARBOPLATIN [listing 1 of 2 here]: the T/C was determined as 197% in the test with L1210 [13]; 107% in the test with L1210 [4]; 196% in the test with L1210 [16]; 81% in the test on L1210 [17]; 148% in the test on L1210 [18]; 132% with L1210 [21]. In addition, the results for the T/C in the test on L1210 [24] and with L1210 [27] were 98% and 125%, respectively. Further, the BUN is 21.1 mg 100ml-1 in the test with Mus musculus [14], 24.4 mg 100ml-1 in the test with Mus musculus [25] and 28.6 mg 100ml-1 with Mus musculus [26]. Moreover, the Ratio in test [15] is 2; in the test filed under Mus musculus [19], 1 and 2; in the test filed under Mus musculus [7] it was 1. The Creatinine stood at 0.31 mg 100ml-1 with Mus musculus [20], 0.25 mg 100ml-1 in the test on Mus musculus [22] and 0.19 mg 100ml-1 in the test on Mus musculus [23].

What is called IC50 is the midpoint of a concentration-inhibition curve. A high value points to a need for much substance. For the sequence CARBOPLATIN [listing 2 of 2 here], the IC50 with MKN-45 stood at 6.4 µg/mL; in the test with NCI-N87, 153.38 µg/mL; with PC-14, 5.8 µg/mL; with SNU-5, 10.75 µg/mL; in the test on SNU1, 37.78 µg/mL; in test [28] it was 10.5 µg/mL. In addition, the IC50 turned out to be 19 µg/mL in the test with PC-9 and 34.02 µg/mL with SNU-16.

Consider CISPLATIN [listing 2 of 2 here], for which the half-maximal inhibitory concentration (IC50) in the test with MKN-45 turned out to be 0.51 µg/mL; with NCI-N87, 13.73 µg/mL; in the test with PC-14, 0.77 µg/mL; in the test on SNU-5, 1.29 µg/mL; with SNU1, 2.9 µg/mL; in test [28], 0.83 µg/mL. Further, the IC50 is 1.03 µg/mL with PC-9 and 2.83 µg/mL in the test on SNU-16.
